The values that follow come from the EternaBench riboswitch data.

The series concerns MS2 coat protein. The experiment in a line: apparent Kd, MS2 coat protein; higher = weaker binding; RNA-MaP array; FMN 200 µM where present. In short, it runs like this: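 The titrant was SNAP-549-labelled MS2 coat protein, run from 0.7 or 1.5 nM in doubling steps to 3 µM. It was applied to designs transcribed by stalled E. coli RNA polymerase on Illumina sequencing-chip clusters, without ligand first and then with constant ligand, in 100 mM Tris-HCl pH 7.5, 80 mM KCl, 4 mM MgCl2, BSA, DTT, yeast tRNA and Tween-20. The apparent Kd is the median of filtered per-cluster binding-curve fits, with green signal normalised to red-channel RNA signal and control-cluster median Fmax.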

Where [1] appears, read: designed as: OFF switch for flavin mononucleotide, no ligand.
[2] abbreviates: ligand present: flavin mononucleotide, designed as: OFF switch for flavin mononucleotide.
[3] abbreviates: designed as: ON switch for flavin mononucleotide, no ligand.
Setting [4] is: ligand present: flavin mononucleotide, designed as: ON switch for flavin mononucleotide.

As a reminder, the apparent Kd is the concentration giving half-maximal binding under the conditions of the assay. Take “ACCGAGACAGAAGGAUAUACAUUGGUUACGCUGUUCGCGUCCUCGACCACAUGAGGAUCACCCAUGUAGAAGGUUUGUAGCGCG”: the “apparent Kd” value runs as follows: under setting [1], 0.0165 µM; under setting [2], 0.0427 µM.

On to “UUGUUGUAUGUAGGAUAUGCAUAUUGUUAUUAUGCAGAAGGACAUGAGGAUCACCCAUGUAUAUUAUUAUUAUAUAUUAUAUAU”, for which the “apparent Kd” value runs as follows: under setting [1], 0.0277 µM; under setting [2], 0.0439 µM.

As to “GCUAGAUUUGCAGGAUAUUGUAAUUUAUUAUUUCAAGAAGGGCAUUACAUGAGGAUCACCCAUGUCAUCCUAUGGUUUACUAGC”, the “apparent Kd” value worked out at 0.00957 µM under setting [1] and 0.0231 µM under setting [2].

“UUUUUAUUUGUAGGAUAUGGAGACAUGAGGAUCACCCAUGUAUGAUAAGAUAAAUUAUGAUGUGGCCAGAAGGAUAUUAUUUUU”: the “apparent Kd” value was determined as 0.0871 µM under setting [3] and 0.119 µM under setting [4].

Regarding “CUCAUGUGAGGAUAUCAGUAGUAAAAAAAUAAAAUUACUACUGAGAAGGCACAUGAGGAUCACCCAUGUGCCUU”, the “apparent Kd” value runs as follows: under setting [1], 0.0156 µM; under setting [2], 0.0129 µM.

As for “AGUCGGGAAUACUCGAAUGGUUAGCAGGAUAUCGACAUGAGGAUCACCCAUGUUGGGUUGAAUGUCGAGAAGGGCUCGGAAUGA”, the “apparent Kd” value by setting is: under setting [1], 0.198 µM; under setting [2], 0.193 µM.

On to “CGGAGGUCAGGAUAUGCAUGGCGGGACUUGCGUCGUGGCGUGCAGAAGGGACAUGAGGAUCACCCAUGUGGAGC”, for which the “apparent Kd” value reads like this: under setting [1], 0.0822 µM; under setting [2], 0.145 µM.

In the case of “UGGUACUAGGGAGGAUAUGGGAAGAUACAUGAGGAUCACCCAUGUUUAAGUAUGCCGAGAGGCAACUAGAAGGCCCUAGUACCU”, the “apparent Kd” value by setting is: under setting [3], 1.44 µM; under setting [4], 0.116 µM.

Turning to “AGCCCGGGAGGAUAUCCAAUAUAUGACAUGAGGAUCACCCAUGUUUCCACUCGUACCUCCGGAGAAGGCCCGGCGA”, the “apparent Kd” value was found to be 0.0197 µM under setting [1] and 0.0194 µM under setting [2].

Take “GCUGCGUAUGAGAAGGCGAUCAUGAAACAUGAUCGAGGAUAUCAUGUUUACAUGAGGAUCACCCAUGUAUGGGUAUAAUGCAGC”: the “apparent Kd” value runs as follows: under setting [3], 0.335 µM; under setting [4], 0.0181 µM.

As to “AAUAUAGAGCUGGAAUAAAACACAACAUGAGGAUCACCCAUGUAGGAUAUCAGCACGAUAAGUGCUGAGAAGGACAUCCAGCUC”, the “apparent Kd” value under setting [1] stood at 0.0147 µM and the “apparent Kd” value under setting [2] came to 0.0142 µM.

In the case of “CCCUCACAUGAGGAUCACCCAUGUCAGGAUAUUCGACGGUAAAUUGGCCGUCUUAAAGGAAGAAGGGACGUAAC”, the “apparent Kd” value under setting [1] is 0.0125 µM and the “apparent Kd” value under setting [2] was determined as 0.0179 µM.

For the sequence “UUUUUGUGAGGAUAUCAGUAGUAGAACAAUAGUACUACUACUGAGAAGGUACAUGAGGAUCACCCAUGUUCCUC”, the “apparent Kd” value turned out to be 0.0194 µM under setting [1] and 0.0237 µM under setting [2].

Take “ACUGACAUGAGGAUCACCCAUGUCUUGAAUAGGUCAAAUUCACAGGAUAUGCACGAGGACAGAGUGCAGAAGGGUGAUGCAAUG”: the “apparent Kd” value is 0.0477 µM under setting [3] and 0.0117 µM under setting [4].

For the sequence “ACAUGAGGAUCACCCAUGUGAUGAUCUUCCAUGUCAUAUUUCAGAAGGCUCGCAUGUUUAAUGAGAGAGGAUAUGGAAUAUGCG”, the “apparent Kd” value runs as follows: under setting [1], 0.701 µM; under setting [2], 0.386 µM.

“GUAAUUAUAUAGGAUAUCGAUUUUAUUAUUUAACGAGAAGGAUGAACAUGAGGAUCACCCAUGUGGUAUCAUGG”: the “apparent Kd” value by setting is: under setting [1], 0.164 µM; under setting [2], 0.177 µM.

For the sequence “UUGGAGAUAGGAUAUACGAGGAGAGUUGAGGGAAGGUGAUGACAUGAGGAUCACCCAUGUAGAAGGAUCAGGAG”, the “apparent Kd” value is 0.144 µM under setting [1] and 0.0872 µM under setting [2].

As to “GUCGUGUGAGGAUAUGAUUUUUCGGCGGGCUUGCGUCUGCUUCAGAAGGCACAUGAGGAUCACCCAUGUUUGUC”, the “apparent Kd” value runs as follows: under setting [1], 0.012 µM; under setting [2], 0.0295 µM.

For the sequence “AACUAGUCAGGAUAUACGAACAUGUCAAAAAACAUGAAGGGACAUGAGGAUCACCCAUGUAGAAGGGACUAGCA”, the “apparent Kd” value turned out to be 0.0378 µM under setting [1] and 0.223 µM under setting [2].

For “AGUAAGAUGCAGAAGGUGUCAGCGAGAGCUGCGACAUGAGGAUCACCCAUGUACAAGUGAGUGUACAAGGAUAUGCAUCUUACA”, the “apparent Kd” value came to 0.192 µM under setting [3] and 0.024 µM under setting [4].

As for “CAUUAAUUCAUUAUAUUAAUUUUACAGGAUAUGUAACAUGAGGAUCACCCAUGUAUUCUAGGUUAACAGAAGGGUAUUACUUGU”, the “apparent Kd” value runs as follows: under setting [1], 0.0286 µM; under setting [2], 0.0229 µM.

With “GGAUAUGUCGUCUACAUGAGGAUCACCCAUGUCGAUAGACAUGAGGAUAUUGAUAAGAAUUGUAUCGAGAAGGUAUGUAGGUCC”, the “apparent Kd” value under setting [3] turned out to be 0.0193 µM and the “apparent Kd” value under setting [4] stood at 0.0267 µM.

For the sequence “GCGUAUUUAAUAUUUAUAUAAUUGUCAGAAGGUGAAAAGACGACAUGAGGAUCACCCAUGUAAUUCAAGGAUAUGAUUAAGCGC”, the “apparent Kd” value was determined as 0.0307 µM under setting [3] and 0.0158 µM under setting [4].

On to “UGUCGGAGCAGAGGAUAUUACAUGAGGAUCACCCAUGUAUGACCCAAUAGCUGGAAACAGCAAUGUAAGAAGGCUGCUCCGACA”, for which the “apparent Kd” value under setting [1] was 0.0146 µM and the “apparent Kd” value under setting [2] amounted to 0.295 µM.

On to “AGUCAUGUCCGAGGAUAUGAUGCCGGUUUCUGCAAGCCAACGCGCCCGGCCUCAGAAGGCGGACAUGAGGAUCACCCAUGUAUC”, for which the “apparent Kd” value under setting [1] is 0.0649 µM and the “apparent Kd” value under setting [2] came to 0.0122 µM.

Consider “AGGUAACAUGAGGAUCACCCAUGUCAGGAUAUCAGGAAGAUUAGAAUAGAGUAGAGGAUGAGAAGGGACUAUAU”, for which the “apparent Kd” value under setting [1] is 0.032 µM and the “apparent Kd” value under setting [2] is 0.0303 µM.

For the sequence “GUCACACACUGCUCCGUGUCUGACAUGAGGAUCACCCAUGUGAGAAGGUAGCGUCGAAGCAACGUUAAGGAUAUCACGUGCAGU”, the “apparent Kd” value by setting is: under setting [1], 0.00668 µM; under setting [2], 0.00839 µM.

Take “AGAAAUCAUGUAGGAUAUGCAUGGCGAAGCUACGCAGAAGGACAUGAGGAUCACCCAUGUUAUAGCGUCCGAGAAAGGAUGCAA”: the “apparent Kd” value under setting [1] stood at 0.0279 µM and the “apparent Kd” value under setting [2] is 0.187 µM.

Consider “UUCCAACGAGGAUAUCGAUGGUGGAACAUGAGGAUCACCCAUGUAUGAGAUAGUGUAGUUCGAGAAGGCGUUCAGU”, for which the “apparent Kd” value reads like this: under setting [1], 0.058 µM; under setting [2], 0.0323 µM.

Consider “AACCUAAAACAGAAGGCCAAAUACAUGAGGAUCACCCAUGUCGAAUCAUGGAGGAUAUGUUGUUAUUUACUCGCAGAUGAGUGC”, for which the “apparent Kd” value reads like this: under setting [3], 0.0776 µM; under setting [4], 0.00818 µM.

As for “AUUACAUGAGGAUCACCCAUGUACAGAACGUUUCAAUACAGUGAGGAUAUACGAAAUGUAGGAACGUAGAAGGCACUGGGUACA”, the “apparent Kd” value is 0.181 µM under setting [3] and 0.0658 µM under setting [4].

Take “UCGUCGCUAGGAGGAUAUACAUGAUCUCACACAUGUACCGCUCACGCCACAUGAGGAUCACCCAUGUAGAAGGCCUAGAGAGGU”: the “apparent Kd” value is, setting by setting: under setting [1], 0.0265 µM; under setting [2], 0.0564 µM.

With “UUCGUGCAGCUUAGCUGUACGCGUACAUGAGGAUCACCCAUGUAGGAUAUGGUAGGCUUUGCUUACUAGAAGGAUAGUGUGAUC”, the “apparent Kd” value by setting is: under setting [1], 0.215 µM; under setting [2], 0.0704 µM.

With “AAAGGUGCAGGAUAUGCGUGGAAAAAGUGUAUUCAAAAAAAACAUGAGGAUCACCCAUGUAGAAGGGUACCAAA”, the “apparent Kd” value came to 0.0659 µM under setting [1] and 0.18 µM under setting [2].

Turning to “AUACUUAAUGAAGGAUAUCUUAGCAUAAACCUGAGAGAAGGUCAUUAUUACAUGAGGAUCACCCAUGUUGUAGUUAAUGGGUAA”, the “apparent Kd” value came out at 0.199 µM under setting [1] and 0.254 µM under setting [2].

On to “ACCACGGGAGGAUAUACAUGAGGAUCACCCAUGUCAACUCCACGUGCCCACGUCCUCUGUAGAAGGCCCUACAU”, for which the “apparent Kd” value runs as follows: under setting [1], 0.016 µM; under setting [2], 0.0243 µM.
